{"data": "Results collected from several papers", "MAP2K5": "Dual specificity mitogen-activated protein kinase kinase 5 (MAP2K5, Homo sapiens, UniProt Q13163)", "note": "Lines come from different studies, so protocols differ."}
{"Structure (SMILES)": "Cc1nn(C)cc1-c1nc2c(N3CCN(Cc4ccc(Cl)cc4)CC3)c(Cl)cnc2[nH]1", "target": "MAP2K5", "observed": "binding", "technique": "competition with immobilised ligand", "tested at": "1 µM", "quantity": "remaining binding", "value": "58%"}
{"Structure (SMILES)": "Sc1ncnc2nc[nH]c12", "target": "Replicase polyprotein 1a, main protease (Severe acute respiratory syndrome-related coronavirus, UniProt P0C6U8)", "observed": "enzyme activity", "action": "inhibitor", "tested at": "200 µM", "quantity": "remaining activity", "value": "49%"}
{"Structure (SMILES)": "C#Cc1n[nH]c2c(-c3cn(C(C)c4ccccn4)c(=O)[nH]c3=O)cc(F)cc12 (centres unmarked)", "target": "Fibroblast growth factor receptor 1 (FGFR1, Homo sapiens, UniProt P11362)", "observed": "enzyme activity", "action": "inhibitor", "tested at": "1 µM", "quantity": "inhibition", "value": "3.8%"}
{"Structure (SMILES)": "CCN(CC)CCCC[C@H](NC(=O)[C@H](CC(C)C)NC(=O)[C@H](C)NC(=O)[C@H](Cc1ccccc1)NC(=O)c1ccc(C(C)(C)C)cc1)C(=O)N[C@@H](CO)C(=O)OC", "target": "Melanocortin receptor 4 (MC4R, Homo sapiens, UniProt P32245)", "observed": "ligand displacement", "technique": "radioligand", "tested at": "10 µM", "quantity": "remaining binding", "value": "84%"}
{"Structure (SMILES)": "Nc1ncc(-c2nc(N3CCOCC3)nc(N3CCOCC3)n2)c(C(F)F)n1", "target": "MAP2K5", "observed": "binding", "technique": "competition with immobilised ligand", "tested at": "10 µM", "quantity": "remaining binding", "value": "39%"}
{"Structure (SMILES)": "COc1ncccc1-c1cnn2ccc(N3CCN(C(=O)OC(C)C)CC3)nc12", "target": "Peripheral plasma membrane protein CASK (CASK, Homo sapiens, UniProt O14936)", "observed": "binding", "technique": "competition with immobilised ligand", "tested at": "1 µM", "quantity": "remaining binding", "value": "93%"}
{"Structure (SMILES)": "CN1CC[C@@]2(C)c3cc(OC(=O)Nc4ccccc4)ccc3N(C)[C@@H]12", "target": "Muscarinic acetylcholine receptor M5 (CHRM5, Homo sapiens, UniProt P08912)", "observed": "ligand displacement", "technique": "radioligand", "tested at": "10 µM", "quantity": "inhibition", "value": "6.5%"}
{"Structure (SMILES)": "CO[C@H]1/C=C/O[C@@]2(C)Oc3c(C)c(O)c4c(O)c(c(/C=N/N5CCN(C6CCCC6)CC5)c(O)c4c3C2=O)NC(=O)/C(C)=C\\C=C\\[C@H](C)[C@H](O)[C@@H](C)[C@@H](O)[C@@H](C)[C@H](OC(C)=O)[C@@H]1C", "target": "dppA (Mycobacterium tuberculosis, UniProt I6X811)", "observed": "thermal stability", "tested at": "100 µM", "quantity": "ΔTm", "value": "> 1.5 °C"}
